Reference: ChEMBL document CHEMBL2321659, “Design, synthesis, and biological evaluation of indenoisoquinoline rexinoids with chemopreventive potential” (J Med Chem, 2013)

Test system: not listed separately
Experiment: Cytotoxicity against African green monkey COS1 cells assessed as cell survival
Format: cell-based
Set-up: concentration or dose not given beside the values
Details: chlorocebus aethiops, COS-1 cells; read-out: Activity
Molecule `COC(=O)c1ccc2c3c(n(CCCN)c(=O)c2c1)-c1ccccc1C3=O` has a viability of 55%.
`O=C1c2ccccc2-c2c1c1ccccc1c(=O)n2CCCn1ccnc1` showed a viability of 100%.
For `CNc1ccc2c3c(n(CCCN)c(=O)c2c1)-c1ccccc1C3=O`, the viability was 45.9%.
With `CN(C)c1ccc2c3c(n(CCCN)c(=O)c2c1)-c1ccccc1C3=O` the viability was 30.6%.
For `COc1cc2c3c(n(CCCN)c(=O)c2cc1OC)-c1ccc(F)cc1C3=O`, the viability was 23.8%.
`C[N+](C)(C)CCCn1c2c(c3ccccc3c1=O)C(=O)c1ccccc1-2` gave a viability of 99.4%.
`CNCCCn1c2c(c3ccc([N+](=O)[O-])cc3c1=O)C(=O)c1ccccc1-2` gave a viability of 33.1%.
`O=C(O)CCn1c2c(c3ccc(Br)cc3c1=O)C(=O)c1ccccc1-2` showed a viability of 98%.
Work on `NCCCn1c2c(c3ccc([N+](=O)[O-])cc3c1=O)C(=O)c1ccccc1-2` yielded a viability of 32.1%.
Work on `NCCCn1c2c(c3ccc(C(=O)O)cc3c1=O)C(=O)c1ccccc1-2` yielded a viability of 83.7%.
Work on `Cc1cc2c(cc1C1(c3ccc(C(=O)O)cn3)CC1)C(C)(C)CCC2(C)C` yielded a viability of 84.3%.
In the case of `CNCCCn1c2c(c3ccc(N)cc3c1=O)C(=O)c1ccccc1-2`, the viability is reported as 53%.

Molecular target: T1, Retinoic acid receptor RXR-alpha (Homo sapiens) (UniProt P19793)
T1 sequence (whole entry): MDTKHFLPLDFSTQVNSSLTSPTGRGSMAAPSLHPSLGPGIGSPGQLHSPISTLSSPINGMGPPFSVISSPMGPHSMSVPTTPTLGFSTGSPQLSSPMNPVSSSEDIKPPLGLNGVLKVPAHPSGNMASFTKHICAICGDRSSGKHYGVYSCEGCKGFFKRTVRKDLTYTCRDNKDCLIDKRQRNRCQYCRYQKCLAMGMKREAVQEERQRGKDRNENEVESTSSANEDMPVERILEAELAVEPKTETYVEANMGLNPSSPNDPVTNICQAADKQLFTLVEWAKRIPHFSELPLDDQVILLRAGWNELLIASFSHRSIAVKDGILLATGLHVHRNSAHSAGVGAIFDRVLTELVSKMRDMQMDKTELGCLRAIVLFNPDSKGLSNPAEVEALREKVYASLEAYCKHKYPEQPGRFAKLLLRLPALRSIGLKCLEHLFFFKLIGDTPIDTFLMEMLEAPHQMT
Experiment: Activation of human RXRalpha activity expressed in COS1 cells assessed as induction ratio at 50 uM after 12 hrs by RXRE-luciferase reporter gene assay relative to untreated control
Format: cell-based
Details: COS-1
Method in brief: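 COS-1 cells transiently co-transfected per well with 100 ng RXRE-firefly luciferase reporter, 50 ng human RXRα expression vector and 3 ng Renilla luciferase vector using Lipofectamine 2000 for 24 h, then exposed to compound for a further 12 h. Dual-luciferase read-out. Induction ratio taken at 50 µM test concentration.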
In the case of `CNCCCn1c2c(c3ccc(N)cc3c1=O)C(O)c1ccccc1-2` (stereo not given), the Ratio is reported as < 1.
For `COC(=O)CCCCC(=O)Nc1ccc2c3c(n(C)c(=O)c2c1)-c1ccccc1C3=O`, the Ratio was < 1.
For `COC(=O)c1ccc2c3c(n(CCCN)c(=O)c2c1)-c1ccccc1C3=O`, the Ratio was < 1.
In the case of `NC(=O)CCn1c2c(c3ccc([N+](=O)[O-])cc3c1=O)C(=O)c1ccccc1-2`, the Ratio is reported as < 1.
For `CC(=O)NCCCn1c2c(c3ccc([N+](=O)[O-])cc3c1=O)C(=O)c1ccccc1-2`, the Ratio was < 1.
In the case of `NCCCn1c2c(c3ccc(NC(=O)CCCC(=O)O)cc3c1=O)C(=O)c1ccccc1-2`, the Ratio is reported as < 1.
For `Cn1c2c(c3ccc(NCC(=O)O)cc3c1=O)C(=O)c1ccccc1-2`, the Ratio was < 1.
For `COC(=O)CCC(=O)Nc1ccc2c3c(n(CCCN)c(=O)c2c1)-c1ccccc1C3=O`, the Ratio was < 1.
For `CNc1ccc2c3c(n(CCCNC(=O)OC(C)(C)C)c(=O)c2c1)-c1ccccc1C3O` (stereo not given), the Ratio was < 1.
With `CCOC(=O)CNc1ccc2c3c(n(C)c(=O)c2c1)-c1ccccc1C3=O` the Ratio was < 1.
In the case of `O=C(O)CCn1c2c(c3ccc([N+](=O)[O-])cc3c1=O)C(=O)c1ccccc1-2`, the Ratio is reported as < 1.
With `CCCCn1c2c(c3ccccc3c1=O)C(=O)c1ccccc1-2` the Ratio was < 1.
For `COC(=O)c1ccc2c3c(n(C)c(=O)c2c1)-c1ccccc1C3=O`, the Ratio was < 1.
With `COc1ccc2c(c1)C(=O)c1c-2n(CCCN)c(=O)c2cc(OC)c(OC)cc12` the Ratio was < 1.
With `O=C1c2ccccc2-c2c1c1ccccc1c(=O)n2CCCn1ccnc1` the Ratio was < 1.
In the case of `NCCCn1c2c(c3ccc(NC(=O)C(=O)O)cc3c1=O)C(=O)c1ccccc1-2`, the Ratio is reported as < 1.
With `O=C1c2ccccc2-c2c1c1ccc([N+](=O)[O-])cc1c(=O)n2CCCCl` the Ratio was < 1.
In the case of `O=C1c2ccccc2-c2c1c1ccc([N+](=O)[O-])cc1c(=O)n2CCCCO`, the Ratio is reported as < 1.
In the case of `O=C1c2ccccc2-c2c1c1ccccc1c(=O)n2CCCO`, the Ratio is reported as < 1.
With `COC(=O)CCCc1ccc2c3c(n(C)c(=O)c2c1)-c1ccccc1C3=O` the Ratio was < 1.
With `CN(C)c1ccc2c3c(n(CCCN)c(=O)c2c1)-c1ccccc1C3=O` the Ratio was < 1.
For `Cn1c2c(c3ccc(NC(=O)C(=O)O)cc3c1=O)C(=O)c1ccccc1-2`, the Ratio was < 1.
With `COc1cc2c3c(n(CCCN)c(=O)c2cc1OC)-c1ccc(F)cc1C3=O` the Ratio was < 1.
With `O=C1c2ccccc2-c2c1c1ccc(Br)cc1c(=O)n2CCCO` the Ratio was < 1.
For `O=C1c2ccccc2-c2c1c1ccc(Br)cc1c(=O)n2CCCn1ccnc1`, the Ratio was < 1.
For `C[N+](C)(C)CCCn1c2c(c3ccccc3c1=O)C(=O)c1ccccc1-2`, the Ratio was < 1.
With `CNCCCn1c2c(c3ccc([N+](=O)[O-])cc3c1=O)C(=O)c1ccccc1-2` the Ratio was < 1.
For `NC(=O)CCn1c2c(c3ccccc3c1=O)C(=O)c1ccccc1-2`, the Ratio was < 1.
In the case of `Cn1c2c(c3ccc(/C=C/C(=O)O)cc3c1=O)C(=O)c1ccccc1-2`, the Ratio is reported as < 1.
With `CC(C)(C)OC(=O)NCCCn1c2c(c3ccc([N+](=O)[O-])cc3c1=O)C(=O)c1ccccc1-2` the Ratio was < 1.
With `CC(=O)Nc1ccc2c3c(n(CCCN=[N+]=[N-])c(=O)c2c1)-c1ccccc1C3=O` the Ratio was < 1.
For `Nc1ccc2c3c(n(CCCCl)c(=O)c2c1)-c1ccccc1C3=O`, the Ratio was < 1.
In the case of `Cc1ccc2c3c(n(C)c(=O)c2c1)-c1ccccc1C3=O`, the Ratio is reported as < 1.
In the case of `COC(=O)CCCCC(=O)Nc1ccc2c3c(n(CCCN)c(=O)c2c1)-c1ccccc1C3=O`, the Ratio is reported as < 1.
With `O=C(O)CCn1c2c(c3ccc(Br)cc3c1=O)C(=O)c1ccccc1-2` the Ratio was < 1.
With `CCOC(CCn1c2c(c3ccc([N+](=O)[O-])cc3c1=O)C(=O)c1ccccc1-2)OCC` the Ratio was < 1.
For `NCCCn1c2c(c3ccc([N+](=O)[O-])cc3c1=O)C(=O)c1ccccc1-2`, the Ratio was < 1.
For `Cn1c2c(c3ccc([N+](=O)[O-])cc3c1=O)C(=O)c1ccccc1-2`, the Ratio was < 1.
In the case of `COC(=O)Cc1ccc2c3c(n(C)c(=O)c2c1)-c1ccccc1C3=O`, the Ratio is reported as < 1.
For `COC(=O)C(=O)Nc1ccc2c3c(n(C)c(=O)c2c1)-c1ccccc1C3=O`, the Ratio was < 1.
In the case of `COC(CCn1c2c(c3ccc([N+](=O)[O-])cc3c1=O)C(=O)c1ccccc1-2)OC`, the Ratio is reported as < 1.
For `NCCCn1c2c(c3ccc(C(=O)O)cc3c1=O)C(=O)c1ccccc1-2`, the Ratio was < 1.
For `O=C(O)CCn1c2c(c3ccccc3c1=O)C(=O)c1ccccc1-2`, the Ratio was < 1.
For `CC(=O)Nc1ccc2c3c(n(CCCO)c(=O)c2c1)-c1ccccc1C3=O`, the Ratio was < 1.
In the case of `CN(C)c1ccc2c3c(n(CCCNC(=O)OC(C)(C)C)c(=O)c2c1)-c1ccccc1C3=O`, the Ratio is reported as < 1.
With `COC(=O)c1ccc2c3c(n(CCCN4CCOCC4)c(=O)c2c1)-c1ccccc1C3=O` the Ratio was < 1.
In the case of `COC(=O)CCCC(=O)Nc1ccc2c3c(n(C)c(=O)c2c1)-c1ccccc1C3=O`, the Ratio is reported as < 1.
In the case of `Cn1c2c(c3ccc(C=O)cc3c1=O)C(=O)c1ccccc1-2`, the Ratio is reported as < 1.
For `N#Cc1ccc2c3c(n(CCCn4ccnc4)c(=O)c2c1)-c1ccccc1C3=O`, the Ratio was < 1.
For `CN(C)CCCn1c2c(c3ccc(C#N)cc3c1=O)C(=O)c1cc3c(cc1-2)OCO3`, the Ratio was < 1.
For `COc1ccc2c(c1)C(=O)c1c-2n(CCCN)c(=O)c2cc(N(C)C)ccc12`, the Ratio was < 1.
In the case of `Cn1c2c(c3ccc(/C=C/C#N)cc3c1=O)C(=O)c1ccccc1-2`, the Ratio is reported as < 1.
For `NCCCn1c2c(c3ccc(N)cc3c1=O)C(O)c1ccccc1-2` (stereo not given), the Ratio was < 1.
With `COC(=O)CCn1c2c(c3ccc(Br)cc3c1=O)C(=O)c1ccccc1-2` the Ratio was < 1.
In the case of `Nc1ccc2c3c(n(CCCO)c(=O)c2c1)-c1ccccc1C3=O`, the Ratio is reported as < 1.
With `NCCCn1c2c(c3ccc(NC(=O)CC(=O)O)cc3c1=O)C(=O)c1ccccc1-2` the Ratio was < 1.
In the case of `Cn1c2c(c3ccc(Br)cc3c1=O)C(=O)c1ccccc1-2`, the Ratio is reported as < 1.
With `Cn1c2c(c3ccc(C(N)=O)cc3c1=O)C(=O)c1ccccc1-2` the Ratio was < 1.
In the case of `COC(=O)C#Cc1ccc2c3c(n(C)c(=O)c2c1)-c1ccccc1C3=O`, the Ratio is reported as < 1.
With `COCCCn1c2c(c3ccc([N+](=O)[O-])cc3c1=O)C(=O)c1ccccc1-2` the Ratio was < 1.
In the case of `NCCCn1c2c(c3ccc(NC(=O)CCC(=O)O)cc3c1=O)C(=O)c1ccccc1-2`, the Ratio is reported as < 1.
With `Cn1c2c(c3ccc(CCCC(=O)O)cc3c1=O)C(=O)c1ccccc1-2` the Ratio was < 1.
With `[N-]=[N+]=NCCCn1c2c(c3ccc([N+](=O)[O-])cc3c1=O)C(=O)c1ccccc1-2` the Ratio was < 1.
In the case of `Cn1c2c(c3ccc(NC(=O)CC(=O)O)cc3c1=O)C(=O)c1ccccc1-2`, the Ratio is reported as < 1.
In the case of `O=C1c2ccccc2-c2c1c1ccc([N+](=O)[O-])cc1c(=O)n2CCCO`, the Ratio is reported as < 1.
In the case of `COC(=O)CCC(=O)Nc1ccc2c3c(n(C)c(=O)c2c1)-c1ccccc1C3=O`, the Ratio is reported as < 1.
For `Cn1c2c(c3ccccc3c1=O)C(=O)c1ccccc1-2`, the Ratio was < 1.
With `COC(=O)C(=O)Nc1ccc2c3c(n(CCCN)c(=O)c2c1)-c1ccccc1C3=O` the Ratio was < 1.
With `CC(C)(C)OC(=O)NCCCn1c2c(c3ccc(N)cc3c1=O)C(=O)c1ccccc1-2` the Ratio was < 1.
With `Cn1c2c(c3ccc(Cl)cc3c1=O)C(=O)c1ccccc1-2` the Ratio was < 1.
With `O=CCCn1c2c(c3ccc([N+](=O)[O-])cc3c1=O)C(=O)c1ccccc1-2` the Ratio was < 1.
With `COC(=O)CCCC(=O)Nc1ccc2c3c(n(CCCN)c(=O)c2c1)-c1ccccc1C3=O` the Ratio was < 1.
In the case of `CC(=O)Nc1ccc2c3c(n(CCCCl)c(=O)c2c1)-c1ccccc1C3=O`, the Ratio is reported as < 1.
In the case of `CNc1ccc2c3c(n(CCCNC(=O)OC(C)(C)C)c(=O)c2c1)-c1ccccc1C3=O`, the Ratio is reported as < 1.
In the case of `CNc1ccc2c3c(n(CCCN)c(=O)c2c1)-c1ccccc1C3O` (stereo not given), the Ratio is reported as < 1.
In the case of `COC(=O)CC(=O)Nc1ccc2c3c(n(C)c(=O)c2c1)-c1ccccc1C3=O`, the Ratio is reported as < 1.
With `COC(=O)/C=C/c1ccc2c3c(n(C)c(=O)c2c1)-c1ccccc1C3=O` the Ratio was < 1.
In the case of `[N-]=[N+]=NCCn1c2c(c3ccc([N+](=O)[O-])cc3c1=O)C(=O)c1ccccc1-2`, the Ratio is reported as < 1.
In the case of `Nc1ccc2c3c(n(CCCO)c(=O)c2c1)-c1ccccc1C3O` (stereo not given), the Ratio is reported as < 1.
In the case of `Cn1c2c(c3ccc(CC(=O)O)cc3c1=O)C(=O)c1ccccc1-2`, the Ratio is reported as < 1.
For `N#Cc1ccc2c3c(n(CCCN4CCOCC4)c(=O)c2c1)-c1ccccc1C3=O`, the Ratio was < 1.
In the case of `COC(=O)c1ccc2c3c(n(CCCn4ccnc4)c(=O)c2c1)-c1ccccc1C3=O`, the Ratio is reported as < 1.
For `Cn1c2c(c3ccc(I)cc3c1=O)C(=O)c1ccccc1-2`, the Ratio was < 1.
With `O=C1c2ccccc2-c2c1c1ccc([N+](=O)[O-])cc1c(=O)n2CCCBr` the Ratio was < 1.
In the case of `Cn1c2c(c3ccc(C(=O)O)cc3c1=O)C(=O)c1ccccc1-2`, the Ratio is reported as < 1.
With `NCCCn1c2c(c3ccc(NC(=O)CCCCC(=O)O)cc3c1=O)C(=O)c1ccccc1-2` the Ratio was < 1.
In the case of `COCCCn1c2c(c3ccccc3c1=O)C(=O)c1ccccc1-2`, the Ratio is reported as < 1.
With `Cn1c2c(c3ccc(C#N)cc3c1=O)C(=O)c1ccccc1-2` the Ratio was < 1.
